The list is not random: actives were taken first. Their share in the collection is about 5.5%.
KCC2 mod = modulators of human KCC2 chloride dependent transport. Q9H2X9. B-score of Tl+ flux slope (higher = more flux/activation; lower = inhibition) at 10 µM. 190,000 tested, 2.2% active. KCC2 cells, thallium flux FluoZin-2 fluorescence;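 active = thallium flux slope and its plate-corrected score both differing from the plate sample mean at a set confidence after two filtering rounds, in either direction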;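 also: slope of fluorescence scaled to starting intensity during 10 to 20 s after thallium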
Yeast life ext = extends the lifespan of yeast. S. cerevisiae growth with nicotinamide, OD615; deaD strain in restrictive glucose medium. inhibition of the nicotinamide effect, % at 10 µM. 130,000 tested, 0.68% active;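 active = inhibition above a set limit, placed 3 SD over the median of all compounds, cut at about 26% in these data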;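 also: 0% = nicotinamide-treated wells and 100% = cells grown without nicotinamide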
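Assay system: DeaD-strain S. cerevisiae. Medium: CSMM-D glucose medium, restrictive. Reagent: nicotinamide, 1.5 mM, co-present with compound. Compound: 10 µM single point, 0.25% DMSO. Schedule: culture preincubation 4 h, compound exposure 48 h, both 30 °C. Detection: absorbance at 615 nm.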
BB579 growth dn = reduces growth of yeast BB579 in restrictive medium. inhibition, % at 10 µM. AID 804. 140,000 tested, 0.51% active. S. cerevisiae BB579 growth, OD615, 48 h;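 active = inhibition above a set limit, 3 SD over the mean compound inhibition, cut at about 44% in these data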
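controls = amphotericin B 10 µg/mL, positive | assay system = DeaD yeast strain BB579 | schedule = 48 h compound exposure at 30 °C after 4 h preincubation | detection = OD615 turbidity measurement | medium = restrictive CSMM-D medium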
WT yeast gro inh = growth inhibition of WT yeast, mitochondrial fusion screen; mitochondrial fusion phenotypic screen, WT strain; inhibition, % at 10 µM; 190,000 tested, 2.1% active; in the data active = inhibition above about 58%; tested in S. cerevisiae
RAM inhibit = blocks the yeast RAM network. S. cerevisiae dse1pr::URA3 reporter, 5-FOA growth OD615, 2 d; analog-sensitive cbk1-as2 kinase mutant strain. inhibition, % at 50 µM. 190,000 tested, 1.8% active;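 active = inhibition above a set limit, 3 SD over mean compound inhibition, cut at about 8.4% in these data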;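 also: 0% = DMSO-only wells with no growth and 100% = 10 µM 1-NA-PP1 full growth; inhibition rescues growth on 5-FOA so higher OD means more RAM inhibition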
KCC2 secondary = KCC2 (human) modulation, secondary assay. normalised thallium flux (F/F0 slope) at 10 µM. AID 1713. shares compounds with KCC2 mod. 3,700 tested, 15% active. HEK293-KCC2, thallium flux, FluoZin2 fluorescence; active compounds read high;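 active = thallium flux slope above the same plate's solvent-only control mean plus 3 SD; inconclusive = the two replicate wells disagree; inactive = no significant difference from solvent-only control wells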
KCC2 bumet counter = thallium flux persisting under bumetanide in KCC2 cells, counter-screen secondary assay; 3,700 tested, 49% active; shares compounds with KCC2 mod; normalized thallium flux at 10 µM; HEK293-KCC2 + bumetanide/ouabain, thallium flux FluoZin2; active compounds read high; AID 1714;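 active = thallium entry rate above the same plate's blocked-transporter control wells by more than 3 SD; inconclusive = the two repeat wells disagree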;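 also: raw slope of fluorescence over initial fluorescence between 10 and 20 s after thallium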
KCC2 sec2 = confirmation of human KCC2 transport modulators. HEK293-KCC2, thallium flux FluoZin2 fluorescence; actives lie on both sides; F/F0 rise rate, 10–20 s post-thallium. shares compounds with KCC2 mod. 3,700 tested, 23% active. normalized thallium flux at 10 µM;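 active = thallium flux slope more than 3 SD above or below the plate's solvent-only control mean, mostly below; inconclusive = the two repeat wells disagreed; inactive = no significant shift from solvent-only controls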;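 also: raw slope with 0.1% DMSO as baseline and bumetanide as block control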
HEK293 Tl flux = counter-screen for KCC2 modulators: effect in parental HEK293 cells; shares compounds with KCC2 mod; thallium flux FluoZin2, ouabain; baseline-ratio fluorescence slope, 10–20 s after thallium; thallium flux rate (normalised fluorescence) at 10 µM; AID 1716; 3,700 tested, 46% active;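 active = thallium flux rate significantly above the same plate's solvent-only control wells, beyond their mean plus 3 SD; inconclusive = the two replicate wells gave conflicting results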
KCC2 retest ouab = KCC2 (human) modulation, ouabain retest | 3,700 tested, 48% active | raw Tl+ flux slope (below DMSO = inhibition, above = activation) at 10 µM | HEK293-KCC2, thallium flux FluoZin2 fluorescence; bidirectional: low = inhibitor, high = activator | shares compounds with KCC2 mod;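 active = thallium flux slope beyond 3 SD from same-plate DMSO control mean in most replicates, usually higher, sometimes lower; inconclusive = repeat tests gave conflicting results; inactive = no significant difference from controls in most replicates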;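 also: slope of initial-normalized fluorescence between seconds 10 and 20 after thallium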
HEK counter2 = parental HEK flux effect, counter-screen 2 | shares compounds with KCC2 mod | HEK293 parental, thallium flux FluoZin-2 fluorescence slope | thallium flux slope at 10 µM | 3,700 tested, 33% active | AID 1718;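 active = thallium flux slope above the same plate's solvent-control mean plus 3 SD in both duplicate wells; inconclusive = duplicate wells that disagreed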;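 also: run without ouabain in cells lacking the KCC2 cotransporter; slope of fluorescence scaled to its starting value between 10 and 20 s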
* hit, by the source's call; u = inconclusive; x = no result given.

SMILES	KCC2 mod	Yeast life ext	BB579 growth dn	WT yeast gro inh	RAM inhibit	KCC2 secondary	KCC2 bumet counter	KCC2 sec2	HEK293 Tl flux	KCC2 retest ouab	HEK counter2
Cc1sc2nc(C(C)C)nc(SCC(=O)N3CCN(C(=O)c4ccco4)CC3)c2c1C	x	-3	-32	20	2	0.0066	0.017*	0.029	0.012*	0.019	0.012*
O=C(N/N=C\CCc1ccccc1)c1ccco1	0.27	8	7	0	1	x	x	x	x	x	x
O=C(COC(=O)C1(c2ccc(F)cc2)CCCC1)Nc1ncc(C(F)(F)F)cc1Cl	-0.64	2	-42	56	7	x	x	x	x	x	x
O=C(Nc1nc2ccsc2c(=O)s1)c1ccc(F)cc1	3.8*	x	x	x	x	0.01	u	0.032	0.011*	0.021	0.012
CCCCn1c(N2CCC(Cc3ccccc3)CC2)nc2c1c(=O)[nH]c(=O)n2C	-4.9*	-8	-49	68*	1	0.0073	0.0052	0.035	u	u	0.011
O=C(NNc1nc(-c2ccccc2)cs1)c1cccs1	-3.8*	x	x	x	x	0.0092	0.0072	0.026*	0.0042	0.015*	0.011
COc1ccc(C2=NN(S(=O)(=O)c3ccccc3)C(c3ccccc3)C2)cc1 (stereo not drawn)	-1.6	x	x	x	x	x	x	x	x	x	x
C=CCNC(=S)N/N=C/c1ccc(C(F)(F)F)cc1	3.5*	x	x	-4	4	0.012	0.016*	0.036	u	u	u
O=C(CN1CCN(c2ccc(O)cc2)CC1)NC(=O)NCc1ccco1	0.24	-3	-24	-14	0	x	x	x	x	x	x
CCOc1cc(OCC)cc(C(=O)NC(=S)Nc2cccc(C(F)(F)F)c2)c1	3.3*	-5	-36	2	11*	0.0058	0.014*	0.034	0.013*	u	0.014*
COc1ccc(Cl)cc1NC(=S)NCc1ccco1	-1.3	-13	-25	-12	-1	x	x	x	x	x	x
O=C(O)CC/C(=C\c1ccc(N2CCOCC2)c([N+](=O)[O-])c1)c1nc2ccccc2s1	-8.5*	x	x	-10	3	0.0057	0.0048	0.021*	0.0074	u	0.011
CC(=O)c1sc(-c2ccc(F)cc2)cc1NS(=O)(=O)c1ccccc1	9*	x	x	x	x	0.0089	0.016*	0.033	0.015*	u	u
O=C(COc1ccc(Cl)cc1)Nc1nnc(C2=COCCO2)o1	0.02	x	x	10	0	x	x	x	x	x	x
O=C(CSc1nnnn1-c1ccccc1)Nc1nsc(-c2ccccc2)n1	-6.3*	-9	-27	10	3	0.017	0.0049	0.024*	0.0076	0.014	0.01
CCOC(=O)CC(=O)CSc1nc(C)cc(-c2cccnc2)c1C#N	1.3	-8	-22	1	3	x	x	x	x	x	x
O=c1c2cc3c(cc2[nH]c(=S)n1C1CCN(Cc2ccccc2)CC1)OCO3	18*	x	x	5	0	0.011*	0.061*	0.033	0.017*	0.044*	0.011*
O=C(CCNC(=O)c1ccccc1Cl)Nc1nc(-c2ccc(F)cc2)cs1	-4.2*	-1	-11	5	1	0.0062	0.0061	0.032	0.0083	0.014*	0.011
CCC(CC)C(=O)OCC(=O)NC12CC3CC(CC(C3)C1)C2	x	3	-19	-16	0	x	x	x	x	x	x

Screening data from PubChem BioAssay.
